According to the M2OR odorant receptor database:

Tests used:
Conditions in all cases: stereoisomer not certain
[1] = biological target: T1, UniProt E9Q9Z6
T1 sequence (whole entry): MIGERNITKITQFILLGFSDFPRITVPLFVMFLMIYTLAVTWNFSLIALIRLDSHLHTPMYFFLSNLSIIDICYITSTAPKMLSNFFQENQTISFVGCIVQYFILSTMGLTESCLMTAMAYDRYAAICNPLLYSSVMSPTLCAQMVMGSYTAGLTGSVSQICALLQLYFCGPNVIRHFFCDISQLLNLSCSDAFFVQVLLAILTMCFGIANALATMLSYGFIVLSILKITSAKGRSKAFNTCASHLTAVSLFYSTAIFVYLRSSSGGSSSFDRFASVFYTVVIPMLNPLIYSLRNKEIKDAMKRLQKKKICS
Outline: (§1)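 Transient luciferase assays in mammalian cell lines were common, though methods varied by source. The values come from published papers and their supplementary material, with extra details from the original authors when needed. Responsive refers to a measured signal the original authors judged statistically different from baseline, and non-responsive (inactive) to the remainder.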

[2] = biological target: T2, UniProt E9PVX1
T2 sequence (whole entry): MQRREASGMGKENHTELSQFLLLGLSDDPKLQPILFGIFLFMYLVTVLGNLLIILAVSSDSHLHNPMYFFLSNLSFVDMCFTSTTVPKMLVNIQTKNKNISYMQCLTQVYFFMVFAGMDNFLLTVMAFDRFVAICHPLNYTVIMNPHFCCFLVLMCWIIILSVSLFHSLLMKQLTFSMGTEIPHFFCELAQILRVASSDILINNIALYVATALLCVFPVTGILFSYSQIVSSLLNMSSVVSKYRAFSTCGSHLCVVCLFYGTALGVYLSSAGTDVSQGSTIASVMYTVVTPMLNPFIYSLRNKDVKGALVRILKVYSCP
Outline: as §1

[3] = biological target: T3, UniProt E9PZ66
T3 sequence (whole entry): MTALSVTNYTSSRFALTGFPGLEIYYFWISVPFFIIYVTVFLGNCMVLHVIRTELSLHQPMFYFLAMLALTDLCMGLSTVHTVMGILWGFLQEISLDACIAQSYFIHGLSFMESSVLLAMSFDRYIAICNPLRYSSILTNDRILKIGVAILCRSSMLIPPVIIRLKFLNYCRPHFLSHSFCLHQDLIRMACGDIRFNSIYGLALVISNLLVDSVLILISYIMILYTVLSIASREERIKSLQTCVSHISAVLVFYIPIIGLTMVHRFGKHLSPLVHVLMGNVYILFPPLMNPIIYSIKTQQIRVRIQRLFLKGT
Outline: as §1

[4] = biological target: T4, UniProt E9Q4X7
T4 sequence (whole entry): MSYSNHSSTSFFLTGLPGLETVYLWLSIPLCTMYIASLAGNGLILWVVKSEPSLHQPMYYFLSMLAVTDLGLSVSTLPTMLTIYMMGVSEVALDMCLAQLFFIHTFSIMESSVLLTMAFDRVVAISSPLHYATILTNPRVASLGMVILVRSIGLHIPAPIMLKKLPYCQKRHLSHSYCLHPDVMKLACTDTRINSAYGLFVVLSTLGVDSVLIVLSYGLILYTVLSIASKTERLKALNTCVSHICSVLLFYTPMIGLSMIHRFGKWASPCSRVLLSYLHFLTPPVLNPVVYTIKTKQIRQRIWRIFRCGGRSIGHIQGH
Outline: as §1

[5] = biological target: T5, UniProt E9Q546
T5 sequence (whole entry): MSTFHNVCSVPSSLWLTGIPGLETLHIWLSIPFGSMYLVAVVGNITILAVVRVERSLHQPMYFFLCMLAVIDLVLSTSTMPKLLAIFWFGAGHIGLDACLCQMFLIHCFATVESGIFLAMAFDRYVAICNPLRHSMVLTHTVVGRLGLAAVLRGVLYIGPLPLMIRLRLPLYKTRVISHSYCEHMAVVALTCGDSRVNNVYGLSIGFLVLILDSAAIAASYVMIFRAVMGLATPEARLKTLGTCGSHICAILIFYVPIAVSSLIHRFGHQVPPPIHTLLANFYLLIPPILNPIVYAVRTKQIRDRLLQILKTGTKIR
Outline: as §1

[6] = biological target: T6, UniProt E9Q6Z7
T6 sequence (whole entry): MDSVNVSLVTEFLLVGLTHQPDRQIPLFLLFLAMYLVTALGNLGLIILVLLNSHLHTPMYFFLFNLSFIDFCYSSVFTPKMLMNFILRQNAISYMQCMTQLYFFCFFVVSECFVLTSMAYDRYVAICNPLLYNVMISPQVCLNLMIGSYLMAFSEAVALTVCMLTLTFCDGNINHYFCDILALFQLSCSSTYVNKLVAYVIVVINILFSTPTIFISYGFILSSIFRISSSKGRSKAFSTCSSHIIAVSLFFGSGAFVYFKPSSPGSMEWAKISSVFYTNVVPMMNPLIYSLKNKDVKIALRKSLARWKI
Outline: as §1

[7] = biological target: T7, UniProt L7MU75
T7 sequence (whole entry): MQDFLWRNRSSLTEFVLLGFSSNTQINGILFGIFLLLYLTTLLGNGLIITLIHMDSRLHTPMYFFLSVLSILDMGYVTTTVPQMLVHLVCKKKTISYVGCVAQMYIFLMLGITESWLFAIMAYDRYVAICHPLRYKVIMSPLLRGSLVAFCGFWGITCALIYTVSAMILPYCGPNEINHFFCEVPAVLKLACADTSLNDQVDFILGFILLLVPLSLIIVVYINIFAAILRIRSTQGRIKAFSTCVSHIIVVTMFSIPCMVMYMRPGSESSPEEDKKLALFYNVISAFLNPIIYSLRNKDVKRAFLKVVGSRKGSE
Outline: as §1

[8] = biological target: T8, UniProt L7N210
T8 sequence (whole entry): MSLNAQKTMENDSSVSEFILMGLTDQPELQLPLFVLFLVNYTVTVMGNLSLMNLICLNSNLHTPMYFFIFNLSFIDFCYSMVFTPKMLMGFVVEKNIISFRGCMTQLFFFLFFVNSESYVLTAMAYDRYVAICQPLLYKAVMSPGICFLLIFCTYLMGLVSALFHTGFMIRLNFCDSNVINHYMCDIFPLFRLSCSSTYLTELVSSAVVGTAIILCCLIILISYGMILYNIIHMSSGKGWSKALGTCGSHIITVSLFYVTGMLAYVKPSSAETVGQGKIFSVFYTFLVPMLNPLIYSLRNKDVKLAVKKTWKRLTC
Outline: as §1

[9] = biological target: T9, UniProt Q3KPB0
T9 sequence (whole entry): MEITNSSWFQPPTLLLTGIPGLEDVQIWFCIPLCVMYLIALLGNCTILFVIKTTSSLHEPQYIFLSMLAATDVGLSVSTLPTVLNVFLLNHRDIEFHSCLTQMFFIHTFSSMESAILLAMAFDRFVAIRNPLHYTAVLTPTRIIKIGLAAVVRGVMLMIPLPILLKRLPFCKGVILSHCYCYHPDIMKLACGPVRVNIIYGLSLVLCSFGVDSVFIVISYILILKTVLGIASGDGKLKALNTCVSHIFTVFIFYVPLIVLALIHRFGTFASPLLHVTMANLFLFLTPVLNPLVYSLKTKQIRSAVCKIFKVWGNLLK
Outline: as §1

[10] = biological target: T10, UniProt Q3U0P3
T10 sequence (whole entry): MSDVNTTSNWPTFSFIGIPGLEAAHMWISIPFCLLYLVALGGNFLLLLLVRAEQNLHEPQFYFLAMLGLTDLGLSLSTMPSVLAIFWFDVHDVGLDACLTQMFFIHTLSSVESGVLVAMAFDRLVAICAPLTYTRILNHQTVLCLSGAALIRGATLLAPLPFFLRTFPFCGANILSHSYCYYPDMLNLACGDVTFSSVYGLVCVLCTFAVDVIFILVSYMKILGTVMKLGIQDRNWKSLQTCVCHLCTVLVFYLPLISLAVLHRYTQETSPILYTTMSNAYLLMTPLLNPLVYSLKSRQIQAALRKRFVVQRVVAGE
Outline: as §1

[11] = biological target: T11, UniProt Q7TQU8
T11 sequence (whole entry): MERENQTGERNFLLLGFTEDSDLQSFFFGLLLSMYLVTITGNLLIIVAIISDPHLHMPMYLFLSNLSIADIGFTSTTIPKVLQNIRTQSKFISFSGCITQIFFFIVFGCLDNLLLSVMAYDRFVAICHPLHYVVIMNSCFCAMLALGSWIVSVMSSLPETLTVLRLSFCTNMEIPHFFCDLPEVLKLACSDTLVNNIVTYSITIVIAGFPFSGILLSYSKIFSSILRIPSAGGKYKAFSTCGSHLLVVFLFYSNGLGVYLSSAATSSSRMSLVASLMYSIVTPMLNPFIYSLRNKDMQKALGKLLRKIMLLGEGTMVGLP
Outline: as §1

[12] = biological target: T12, UniProt Q7TR79
T12 sequence (whole entry): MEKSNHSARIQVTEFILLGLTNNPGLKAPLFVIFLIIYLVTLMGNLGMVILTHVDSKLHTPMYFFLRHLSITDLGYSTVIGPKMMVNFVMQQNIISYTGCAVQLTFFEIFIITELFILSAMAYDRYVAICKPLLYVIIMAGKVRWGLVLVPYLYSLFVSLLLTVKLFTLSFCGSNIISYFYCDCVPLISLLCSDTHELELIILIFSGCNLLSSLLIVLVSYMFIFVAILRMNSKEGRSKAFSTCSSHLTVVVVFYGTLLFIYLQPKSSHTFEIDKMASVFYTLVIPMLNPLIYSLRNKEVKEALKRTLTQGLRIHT
Outline: as §1

[13] = biological target: T13, UniProt B2RVX8
T13 sequence (whole entry): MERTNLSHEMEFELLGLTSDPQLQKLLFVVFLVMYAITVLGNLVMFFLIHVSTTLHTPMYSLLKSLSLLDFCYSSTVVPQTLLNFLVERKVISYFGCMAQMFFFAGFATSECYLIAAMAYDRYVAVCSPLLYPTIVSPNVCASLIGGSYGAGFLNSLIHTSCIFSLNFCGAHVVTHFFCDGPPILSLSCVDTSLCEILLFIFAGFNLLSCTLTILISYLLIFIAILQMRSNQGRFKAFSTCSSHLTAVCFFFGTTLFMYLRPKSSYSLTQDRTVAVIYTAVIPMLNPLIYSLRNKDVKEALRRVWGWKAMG
Outline: as §1

[14] = biological target: T14, UniProt K7N609
T14 sequence (whole entry): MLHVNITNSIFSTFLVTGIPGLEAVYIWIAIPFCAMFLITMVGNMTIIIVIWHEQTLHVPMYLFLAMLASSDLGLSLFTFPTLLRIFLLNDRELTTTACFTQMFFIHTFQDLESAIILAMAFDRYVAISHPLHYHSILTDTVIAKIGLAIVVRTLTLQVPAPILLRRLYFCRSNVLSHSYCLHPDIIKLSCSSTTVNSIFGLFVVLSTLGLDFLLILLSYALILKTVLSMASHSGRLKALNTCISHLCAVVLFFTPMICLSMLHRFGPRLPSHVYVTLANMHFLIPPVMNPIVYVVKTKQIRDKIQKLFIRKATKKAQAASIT
Outline: as §1

[15] = biological target: T15, UniProt Q7TQV4
T15 sequence (whole entry): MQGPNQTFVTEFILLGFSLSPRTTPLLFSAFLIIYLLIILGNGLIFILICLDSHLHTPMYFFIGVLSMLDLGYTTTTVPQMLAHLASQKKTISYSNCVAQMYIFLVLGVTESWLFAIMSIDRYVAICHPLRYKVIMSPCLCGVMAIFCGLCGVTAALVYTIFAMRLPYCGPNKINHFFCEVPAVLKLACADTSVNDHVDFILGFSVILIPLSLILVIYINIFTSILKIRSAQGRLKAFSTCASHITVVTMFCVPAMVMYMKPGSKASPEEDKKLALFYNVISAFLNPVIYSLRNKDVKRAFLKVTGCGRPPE
Outline: as §1

[16] = biological target: T16, UniProt Q7TR71
T16 sequence (whole entry): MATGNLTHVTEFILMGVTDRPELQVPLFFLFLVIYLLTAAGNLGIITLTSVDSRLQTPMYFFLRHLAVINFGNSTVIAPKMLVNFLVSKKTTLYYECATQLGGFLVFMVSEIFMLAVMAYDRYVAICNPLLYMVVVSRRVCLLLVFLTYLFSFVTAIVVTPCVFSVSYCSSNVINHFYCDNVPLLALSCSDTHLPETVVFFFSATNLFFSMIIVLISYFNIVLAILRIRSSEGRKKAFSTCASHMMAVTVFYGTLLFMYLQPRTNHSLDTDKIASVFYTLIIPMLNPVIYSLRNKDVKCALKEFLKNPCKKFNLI
Outline: as §1

[17] = biological target: T17, UniProt Q7TRA3
T17 sequence (whole entry): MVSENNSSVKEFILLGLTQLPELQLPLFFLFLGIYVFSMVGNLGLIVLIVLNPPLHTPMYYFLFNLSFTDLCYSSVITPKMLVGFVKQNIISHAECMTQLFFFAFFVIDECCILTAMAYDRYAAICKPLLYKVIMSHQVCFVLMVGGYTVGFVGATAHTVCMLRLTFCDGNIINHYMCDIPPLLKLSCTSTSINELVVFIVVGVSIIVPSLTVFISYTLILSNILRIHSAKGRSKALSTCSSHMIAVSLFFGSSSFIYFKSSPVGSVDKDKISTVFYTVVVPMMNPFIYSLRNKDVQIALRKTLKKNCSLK
Outline: as §1

[18] = biological target: T18, UniProt Q7TRE4
T18 sequence (whole entry): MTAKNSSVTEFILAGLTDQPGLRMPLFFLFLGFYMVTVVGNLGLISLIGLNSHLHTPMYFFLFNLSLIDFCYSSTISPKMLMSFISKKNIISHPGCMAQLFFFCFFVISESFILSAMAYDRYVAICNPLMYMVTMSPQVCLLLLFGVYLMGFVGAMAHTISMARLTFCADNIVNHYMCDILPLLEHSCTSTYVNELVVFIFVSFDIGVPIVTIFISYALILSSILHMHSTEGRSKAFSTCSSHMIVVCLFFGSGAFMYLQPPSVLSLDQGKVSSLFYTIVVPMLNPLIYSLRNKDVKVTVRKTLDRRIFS
Outline: as §1
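Further: active if original authors judged signal statistically different from baseline.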

Row | Structure (SMILES) | odorant receptor agonist call [1] | odorant receptor agonist call [2] | odorant receptor agonist call [3] | odorant receptor agonist call [4] | odorant receptor agonist call [5] | odorant receptor agonist call [6] | odorant receptor agonist call [7] | odorant receptor agonist call [8] | odorant receptor agonist call [9] | odorant receptor agonist call [10] | odorant receptor agonist call [11] | odorant receptor agonist call [12] | odorant receptor agonist call [13] | odorant receptor agonist call [14] | odorant receptor agonist call [15] | odorant receptor agonist call [16] | odorant receptor agonist call [17] | odorant receptor agonist call [18]
1 | Cc1c([N+](=O)[O-])c(C)c([N+](=O)[O-])c(C(C)(C)C)c1[N+](=O)[O-] | active | – | – | – | – | – | – | – | – | – | – | – | – | – | – | – | – | –
2 | Cc1ccc(OC(=O)Cc2ccccc2)cc1 | – | inactive | inactive | inactive | inactive | inactive | inactive | inactive | inactive | inactive | inactive | inactive | – | – | – | – | – | –
3 | O=CC=Cc1ccccc1 | – | inactive | inactive | inactive | inactive | inactive | inactive | inactive | inactive | inactive | inactive | inactive | – | – | – | – | – | –
4 | O=c1cc(O)c2ccccc2o1 | – | inactive | inactive | inactive | inactive | inactive | inactive | inactive | inactive | inactive | inactive | inactive | inactive | inactive | inactive | inactive | inactive | inactive
